Bioassay records as filed in PubChem BioAssay.
MC4R antagonist: blocks human MC4R cAMP signaling. 0.48% of 360,000 active. inhibition, % at 6.5 µM. MC4R-expressing cells, MTII-stimulated cAMP, LANCE TR-FRET;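 active = inhibition above its plate's cutoff, the mean of tested wells on that plate plus 3 SD, cut at about 29% in these data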;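 also: 0% = Melanotan II alone and 100% = Melanotan II plus saturating MCL0020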
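Material – human MC4R-expressing U2OS cells · Repeats – no replicates · Detection – TR-FRET with Eu-cAMP and labeled anti-cAMP, 671 nm · Times – compound 30 min, challenge 1 h, detection 1 h · Compound – single nominal compound dose of 6.5 µM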
Myeloid diff 2: promotes myeloid progenitor differentiation; ER-HoxA9 myeloid progenitors, lysozyme-GFP differentiation, flow cytometry; calls only at 10 µM; 1% of 360,000 active; AID 624256;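 active = normalized GFP-positive differentiation at or above the plate's own cutoff, the solvent-only control mean plus 3 SD; inconclusive = no clear call, values can overlap the other calls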;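 also: cells exposed to compound for four days before flow analysis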
MC4R ag barr: human MC4R agonism via beta-arrestin | 0.98% of 360,000 active | U2OS MC4R beta-arrestin complementation, luminescence; percent of melanotan II response, DMSO zero | activation, % at 8.9 µM;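 active = activation above a per-plate cutoff, the mean activation of sample wells on that plate plus 3 SD, cut at about 8% in these data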
EBI2 block: EBI2 (human) antagonism; P32249; EBI2 beta-arrestin recruitment, luminescence, 7a,25-OHC stimulated; inhibition, % at 5 µM; 0.81% of 360,000 active; in the data active = inhibition above about 38%;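 also: enzyme fragment complementation signal reports receptor beta-arrestin coupling in cells; 0% = agonist plus DMSO wells and 100% = wells without agonist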
Target sequence (P32249 whole entry, looked up, the tested form may be a part): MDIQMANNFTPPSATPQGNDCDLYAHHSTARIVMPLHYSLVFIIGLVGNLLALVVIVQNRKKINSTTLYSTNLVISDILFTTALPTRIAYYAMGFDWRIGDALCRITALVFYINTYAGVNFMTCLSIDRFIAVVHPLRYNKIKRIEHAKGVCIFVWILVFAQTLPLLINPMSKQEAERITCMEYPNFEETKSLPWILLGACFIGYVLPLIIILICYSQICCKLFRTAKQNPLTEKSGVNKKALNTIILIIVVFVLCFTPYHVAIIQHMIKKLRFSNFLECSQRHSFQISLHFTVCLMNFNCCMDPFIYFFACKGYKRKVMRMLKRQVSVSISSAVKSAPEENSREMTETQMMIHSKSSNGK
Granule exo inh: lytic granule exocytosis inhibition; inhibition, % at 10 µM; TALL-104 LAMP-1 surface exposure, flow cytometry; cells stimulated with thapsigargin and PMA; AID 651702; 0.66% of 360,000 active;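 active = inhibition above about 55%, limit read from the data; inconclusive = no clear call, values can overlap the other calls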
Exocytosis CP01: blocks lytic granule exocytosis; shares compounds with Granule exo inh; TALL-104 cells, LAMP-1 externalization, flow cytometry; stimulated with PMA plus thapsigargin; inhibition, % at 10 µM; 11% of 1,500 active; AID 651954; in the data active = inhibition above about 60%;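 also: 0% = stimulated vehicle wells and 100% = unstimulated wells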
* = called active by the depositor; i = inactive; u = inconclusive; x = no result given; + = active, no number. This is a sample that favours compounds with a hit; in the whole collection about 3.7% have one here.

SMILES	MC4R antagonist	Myeloid diff 2	MC4R ag barr	EBI2 block	Granule exo inh	Exocytosis CP01
CCOC(=O)C1CCN(Cc2cc(Cl)c3ccccc3c2O)CC1	-3	i	0	15	78*	0
O=C(CSc1cc(Cl)ccc1Cl)Nc1ccc(N2CCOCC2)cc1	2	i	-1	-3	-4	x
CCOC(=O)C1(CCOc2ccccc2)CCN(Cc2ccc(F)c(OC)c2)CC1	-1	i	2	32	72*	-3
COc1ccccc1C1CCN(Cc2cccc3ccccc23)CC1	5	i	2	0	60*	-3
O=[N+]([O-])c1ccc(N2N=C(c3ccccc3)CC2c2ccccc2O)cc1 (stereo not given)	3	+	-1	33	58*	28
COc1cc2c(cc1OC)C(C)N(C(=O)Nc1ccccc1)CC2 (stereo not given)	-13	u	-3	-16	-13	x
CCc1ccc2nc(N(CCCN(C)C)C(=O)c3ccc(S(=O)(=O)N4CCCc5ccccc54)cc3)sc2c1	4	i	7	-1	56*	23
COc1ccccc1C(=O)N/C(=C\c1cn(C)c2ccccc12)C(=O)NCCCn1ccnc1	-8	i	0	-9	67*	-7
c1ccc2nc3c(cc2c1)CCCCC3	-4	i	-1	-6	-4	x
COc1ccc(N2CCN(C(=O)COc3cccc4ccccc34)CC2)cc1	0	i	-1	10	25	x
Cc1ccc(S(=O)(=O)Nc2ccc(Cl)cc2O)cc1	x	i	x	-8	-2	x
Cc1cc(SCC(=O)NC2CCCCC2)nc2ccccc12	8	u	-1	6	98*	-14
O=C(O)Cn1c(=O)n(Cc2ccccc2)c2ccccc21	-3	i	-1	-3	58*	-4
O=C(NCc1ccc2c(c1)OCO2)C12CN(Cc3ccccc3)CC1C(c1cccc([N+](=O)[O-])c1)=NO2 (stereo not given)	6	i	-2	22	100*	-5
CCN(Cc1ccccc1OC)CC1CCCN(CCc2cccc(OC)c2)C1 (stereo not given)	1	i	-2	0	63*	-11
CCc1nccn1C(=O)c1cnn2c(C(F)F)cc(-c3ccc(C)cc3)nc12	3	i	-3	3	89*	37
O=C1/C(=C/c2ccc(O)c([N+](=O)[O-])c2)SC(=S)N1Cc1ccccc1	4	i	-4	8	u	x
Cc1ccc(-c2csc(NC(=O)Cc3ccc(F)cc3)n2)o1	15	i	-2	-4	75*	-13
CC1(C)CC(=O)C(C(C2=C(O)CC(C)(C)CC2=O)c2cccc(O)c2)C(=O)C1 (stereo not given)	3	i	0	-7	-1	x
O=C(COC(=O)/C=C/c1cccc(C(F)(F)F)c1)NCCN1C(=O)CSC1=O	-3	i	2	1	5	x
CCCCCCCCNCCS(=O)(=O)NCc1ccccc1	3	i	8	-10	63*	32
Cc1cc(N2CCCC2)ccc1NC(=O)CN1C(=O)NC2(CCCCC2)C1=O	1	i	-2	-1	1	x
CC1(c2nnc(Cc3ccccc3)o2)CC(c2cccnc2)=NO1 (stereo not given)	8	i	1	-10	68*	-14
Cc1ccc(NS(=O)(=O)c2cc(C(=O)NCc3cccnc3)ccc2C)cc1	11	i	-3	5	63*	-14
CC(=O)N1CCc2c(sc(NC(=O)c3ccc(S(=O)(=O)N(C)CC4CCCO4)cc3)c2C(N)=O)C1 (stereo not given)	-8	i	-1	-1	1	x
SMILES	MC4R antagonist	Myeloid diff 2	MC4R ag barr	EBI2 block	Granule exo inh	Exocytosis CP01
Cc1cc2cc(OCc3ccccc3)ccc2n1C	7	i	2	14	-5	x
CC1=C(C(=O)N(C(C)C)C(C)C)CC(CC(=O)NCC2CCCCC2)C(=O)N1Cc1ccc(C(C)(C)C)cc1 (stereo not given)	x	i	x	16	64*	-10
COc1cc2c(cc1OC)C(C)N(CCc1ccc(Cl)cc1)CC2 (stereo not given)	12	i	0	-13	62*	-12
O=S1(=O)CC(N2CCC(c3ccccc3)CC2)CN1Cc1ccc(F)cc1 (stereo not given)	x	i	x	2	3	x
COc1cc(NCC2COc3c(ccc(OC)c3OC)C2=O)c([N+](=O)[O-])cc1OC (stereo not given)	x	i	x	4	-12	x
CCN1C(c2ccccc2)C(C)C(=O)C(C)C1c1ccccc1 (stereo not given)	23	i	1	17	58*	-2
NCCc1c(-c2ccccc2)n(-c2ccccc2)c2ccccc12	5	i	2	-15	91*	70*
O=C(COC(=O)CNS(=O)(=O)c1ccc(Cl)cc1)NC1CCCCC1	15	i	-2	4	0	x
O=C1ON=C(c2ccccc2)/C1=C/c1ccc(-c2ccccc2[N+](=O)[O-])o1	32*	i	-1	18	70*	99*
COc1ccc(CC2(CO)CCN(S(=O)(=O)c3cccc4cccnc34)CC2)cc1	0	i	-2	3	-2	x
CN1CCN(c2ccc(NC(=O)c3cccc(OCc4ccccc4)c3)cc2)CC1	6	i	3	-9	58*	22
Cc1cc(C)n(-c2nc(NCCN(C)C)c3c4c(sc3n2)CCCC4)n1	3	i	5	-25	94*	20
COc1ccc(CN(C)CC2CCCN(CCc3ccc(F)cc3)C2)c(OC)c1OC (stereo not given)	-5	i	2	-17	70*	-2
CSc1ccc(CN2CCCC(N3CCN(c4ccccc4)CC3)C2)cc1 (stereo not given)	-2	i	2	3	67*	-13
Cc1ccc(C)c(N2CCN(CCCNC(=O)Cn3c(=O)c4cccn4c4cccnc43)CC2)c1	9	i	-2	1	75*	-12
CC(OC(=O)c1cccc(-n2cnnn2)c1)C(=O)Nc1ccc(F)cc1Cl (stereo not given)	2	i	-2	-2	4	x
O=C(N/N=C/c1c[nH]c2ccccc12)C1CC1c1ccccc1 (stereo not given)	0	i	-1	-3	1	x
c1ccc(CNc2ncnc3sc4c(c23)CCCC4)nc1	0	i	-2	17	9	x
Cc1ccc(-n2c(SCC(=O)Nc3ccc(C(=O)O)cc3)nnc2-c2ccncc2)cc1	8	i	-1	7	0	x
Cc1ccc(-c2csc(NC(=O)c3ccc(-c4ccccc4)cc3)n2)o1	1	i	3	31	48	x
CCCOc1ccccc1NC(=O)/C=C/C(N)=O	6	i	-2	-3	66*	0
